Assay [1] has as its system dihydropteridine reductase. The experiment in a line: Tested in isolated enzyme assay for its cofactor activity against dihydropteridine reductase expressed as Michaelis-Menten constant (calculated in the presence of platinum catalyst).
Assay [2] addresses T1, Phenylalanine-4-hydroxylase (Rattus norvegicus) (UniProt P04176).
T1 sequence (whole entry): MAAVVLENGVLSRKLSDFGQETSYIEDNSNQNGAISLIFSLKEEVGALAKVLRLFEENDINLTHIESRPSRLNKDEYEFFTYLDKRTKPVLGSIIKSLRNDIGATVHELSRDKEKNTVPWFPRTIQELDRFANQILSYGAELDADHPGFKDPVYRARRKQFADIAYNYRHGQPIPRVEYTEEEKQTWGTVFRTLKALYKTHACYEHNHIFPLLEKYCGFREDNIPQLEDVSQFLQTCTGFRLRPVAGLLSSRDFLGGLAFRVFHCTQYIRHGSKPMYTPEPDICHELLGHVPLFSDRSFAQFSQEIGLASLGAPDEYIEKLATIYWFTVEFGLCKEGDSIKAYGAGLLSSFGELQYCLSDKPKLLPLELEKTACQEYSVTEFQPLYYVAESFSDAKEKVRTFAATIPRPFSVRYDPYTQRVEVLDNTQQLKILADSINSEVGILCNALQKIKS
The experiment in a line: Tested in isolated enzyme assay for its cofactor activity against phenylalanine hydroxylase (isolated from rat liver) expressed as relative velocity. In outline:
(§1)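 Phenylalanine hydroxylase was isolated from rat liver and purified on phenyl-Sepharose. Tyrosine formed was quantified by liquid chromatography with fluorescence detection, and velocities were expressed relative to tetrahydrobiopterin.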

The target in assay [3] is T2, Tryptophan 5-hydroxylase 1 (Rattus norvegicus) (UniProt P09810).
T2 sequence (whole entry): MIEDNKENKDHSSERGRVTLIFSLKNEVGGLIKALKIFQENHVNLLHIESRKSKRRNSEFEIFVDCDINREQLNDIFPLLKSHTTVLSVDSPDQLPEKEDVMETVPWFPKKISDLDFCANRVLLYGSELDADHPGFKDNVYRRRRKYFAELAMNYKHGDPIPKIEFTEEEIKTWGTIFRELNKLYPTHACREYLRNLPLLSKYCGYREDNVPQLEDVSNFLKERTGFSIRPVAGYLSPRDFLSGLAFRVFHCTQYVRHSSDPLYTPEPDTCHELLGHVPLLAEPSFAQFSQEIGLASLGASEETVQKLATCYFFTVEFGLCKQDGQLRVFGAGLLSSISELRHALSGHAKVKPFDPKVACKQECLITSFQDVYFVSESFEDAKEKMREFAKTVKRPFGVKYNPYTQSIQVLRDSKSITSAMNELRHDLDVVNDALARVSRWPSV
The experiment in a line: Tested in isolated enzyme assay for its cofactor activity against tryptophan hydroxylase (isolated from rat brain stem) expressed as relative velocity. The method, boiled down:
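The tryptophan hydroxylase source was a desalted 40000g supernatant of rat brain stem, with velocities expressed relative to tetrahydrobiopterin.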

Assay [4] deals with T3, Tyrosine 3-monooxygenase (Bos taurus) (UniProt P17289).
T3 sequence (whole entry): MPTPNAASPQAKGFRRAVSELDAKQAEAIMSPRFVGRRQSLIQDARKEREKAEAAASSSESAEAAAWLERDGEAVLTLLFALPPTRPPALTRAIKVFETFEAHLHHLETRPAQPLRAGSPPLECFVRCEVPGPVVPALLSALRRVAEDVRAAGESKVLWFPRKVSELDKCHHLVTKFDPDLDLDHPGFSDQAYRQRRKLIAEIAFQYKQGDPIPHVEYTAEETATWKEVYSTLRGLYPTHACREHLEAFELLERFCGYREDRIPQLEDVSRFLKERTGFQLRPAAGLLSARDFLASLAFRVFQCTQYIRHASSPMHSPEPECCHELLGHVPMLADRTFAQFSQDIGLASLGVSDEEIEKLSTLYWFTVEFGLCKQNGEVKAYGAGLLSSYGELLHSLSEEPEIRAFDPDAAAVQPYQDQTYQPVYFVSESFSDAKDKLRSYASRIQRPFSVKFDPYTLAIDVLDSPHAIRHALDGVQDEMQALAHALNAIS
Briefly: Cofactor activity in bovine adrenal medulla tyrosine hydroxylase assay as relative velocity. The method, boiled down:
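Tyrosine hydroxylase was purified from bovine adrenal medulla by partial trypsin digestion, giving a model of the high-affinity form, then ammonium sulfate fractionation. Activity was measured as release of ³H₂O from L-(3,5-³H)tyrosine, with velocities expressed relative to tetrahydrobiopterin.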

In assay [5] the test system is dihydropteridine reductase. Briefly: Tested in isolated enzyme assay for its cofactor activity against dihydropteridine reductase expressed as Michaelis-Menten constant.
Assay [6] addresses T1, Phenylalanine-4-hydroxylase (Rattus norvegicus). The experiment in a line: Tested in isolated enzyme assay for its cofactor activity against phenylalanine hydroxylase (iisolated from rat liver) expressed as relative velocity. The method, boiled down:
as §1

One may read the Km as the concentration of substrate that gives half-maximal velocity. As for `CC1(C)CNc2nc(N)nc(O)c2N1`, the Km in assay [1] is 260 µM. In addition, the Relative velocity was determined as 39% in assay [2], 40% in assay [3] and 119% in assay [4].

As for `CC(C)OCC1CNc2nc(N)nc(O)c2N1` (configuration not stated), the figures for the Relative velocity in assay [2], in assay [3] and in assay [4] were 15%, 44% and 137%, respectively. In assay [5], the Km amounted to 4 µM.

In the case of `CCOCC1CNc2nc(N)nc(O)c2N1` (configuration not stated), the Km in assay [5] stood at 6 µM. For the same compound, the Relative velocity amounted to 85% in assay [3], 154% in assay [4] and 155% in assay [6].

In the case of `CCCCOCC1CNc2nc(N)nc(O)c2N1` (configuration not stated), the Relative velocity in assay [2] worked out at 22%; in assay [3], 52%; in assay [4] it was 135%. Besides, the Km in assay [5] came out at 3 µM.

On to `CC(C)COCC1CNc2nc(N)nc(O)c2N1` (configuration not stated), for which, in assay [4], the Relative velocity worked out at 110%.

On to `CC1CNc2nc(N)[nH]c(=O)c2N1` (configuration not stated), for which the Km in assay [5] turned out to be 13 µM. Further, the Relative velocity in assay [3] stood at 154%; in assay [4] it was 154%; in assay [6], 238%.

As for `CCCCCOCC1CNc2nc(N)nc(O)c2N1` (configuration not stated), the Relative velocity in assay [4] came to 85%.

`CC(O)C(O)C1CNc2nc(N)nc(O)c2N1` (configuration not stated): the Km in assay [5] is 2 µM. In addition, the Relative velocity in assay [3], in assay [4] and in assay [6] was 100% throughout.

With `CCCCCCCCOCC1CNc2nc(N)nc(O)c2N1` (configuration not stated), the Relative velocity was determined as 3% in assay [2], 32% in assay [3] and 48% in assay [4].

As to `COCCOCC1CNc2nc(N)nc(O)c2N1` (configuration not stated), the Relative velocity was determined as 36% in assay [2] and 131% in assay [4].

Consider `COCC1CNc2nc(N)nc(O)c2N1` (configuration not stated), for which, in assay [5], the Km came to 9 µM. The Relative velocity in assay [3] was found to be 65%; in assay [4], 126%; in assay [6], 138%.

In the case of `CCCOCC1CNc2nc(N)nc(O)c2N1` (configuration not stated), the values for the Relative velocity in assay [2], in assay [3] and in assay [4] were 32%, 54% and 92%, respectively. Moreover, the Km in assay [5] was found to be 2 µM.

For the compound `CC(C)(C)OCC1CNc2nc(N)nc(O)c2N1` (configuration not stated), the Relative velocity in assay [2] turned out to be 4%; in assay [4] it was 130%. The Km in assay [5] came out at 5 µM.

The values above are taken from ChEMBL document CHEMBL1123591, “Synthetic analogues of tetrahydrobiopterin with cofactor activity for aromatic amino acid hydroxylases” (1987).
